Data from ChEMBL document CHEMBL1152649, “Synthesis, cytotoxicity and human telomerase inhibition activities of a series of 1,2-heteroannelated anthraquinones and anthra[1,2-d]imidazole-6,11-dione homologues” (2009).
Calls of active or inactive are those of the source. The calls are words filed in the database; no cut-off is given here.

Tests used:
[1] = Cytotoxicity against human H1299 cells at 1 uM after 48 hrs by MTT assay; type: functional; conditions: NCI-H1299, 48 h
Outline: (§1)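 H1299 non-small cell lung cancer cells were grown in RPMI 1640 with 10% FBS, penicillin and streptomycin at 37 °C under 5% CO2. About 2 × 10³ cells per well were seeded and left 24 h. Compounds were dissolved fresh in DMSO, diluted into complete medium and applied for 48 h. MTT was then added for 4 h at 37 °C, followed by lysis buffer (20% SDS, 50% DMF) for 16 h, and absorbance was read at 550 nm.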

[2] = Cytotoxicity against human H1299 cells at 10 uM after 48 hrs by MTT assay; type: functional; conditions: NCI-H1299, 48 h; outline: as §1
[3] = Cytotoxicity against human H1299 cells at 100 uM after 48 hrs by MTT assay; type: functional; conditions: NCI-H1299, 48 h; outline: as §1
[4] = target: Telomerase reverse transcriptase (Homo sapiens) (UniProt O14746); test: Inhibition of telomerase in human H1299 cells up to 100 uM by TRAP assay; type: cell-based
Outline: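 PCR-based telomeric repeat amplification protocol (TRAP). The telomerase source was total lysate of H1299 lung cancer cells, with protein measured against BSA standards. Controls were extract without inhibitor and RNase A-treated extract.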

[5] = target: Telomerase reverse transcriptase (Homo sapiens) (UniProt O14746); test: Inhibition of TERT in human H1299 cells assessed as residual transcriptional activity at 1 uM after 24 hrs by SEAP reporter gene assay; values are per cent of control
[6] = target: Telomerase reverse transcriptase (Homo sapiens) (UniProt O14746); test: Inhibition of TERT in human H1299 cells assessed as residual transcriptional activity at 10 uM after 24 hrs by SEAP reporter gene assay; values are per cent of control
[7] = target: Telomerase reverse transcriptase (Homo sapiens) (UniProt O14746); test: Inhibition of TERT in human H1299 cells assessed as residual transcriptional activity at 100 uM after 24 hrs by SEAP reporter gene assay; values are per cent of control

Chain of Telomerase reverse transcriptase (Homo sapiens) (O14746 whole entry): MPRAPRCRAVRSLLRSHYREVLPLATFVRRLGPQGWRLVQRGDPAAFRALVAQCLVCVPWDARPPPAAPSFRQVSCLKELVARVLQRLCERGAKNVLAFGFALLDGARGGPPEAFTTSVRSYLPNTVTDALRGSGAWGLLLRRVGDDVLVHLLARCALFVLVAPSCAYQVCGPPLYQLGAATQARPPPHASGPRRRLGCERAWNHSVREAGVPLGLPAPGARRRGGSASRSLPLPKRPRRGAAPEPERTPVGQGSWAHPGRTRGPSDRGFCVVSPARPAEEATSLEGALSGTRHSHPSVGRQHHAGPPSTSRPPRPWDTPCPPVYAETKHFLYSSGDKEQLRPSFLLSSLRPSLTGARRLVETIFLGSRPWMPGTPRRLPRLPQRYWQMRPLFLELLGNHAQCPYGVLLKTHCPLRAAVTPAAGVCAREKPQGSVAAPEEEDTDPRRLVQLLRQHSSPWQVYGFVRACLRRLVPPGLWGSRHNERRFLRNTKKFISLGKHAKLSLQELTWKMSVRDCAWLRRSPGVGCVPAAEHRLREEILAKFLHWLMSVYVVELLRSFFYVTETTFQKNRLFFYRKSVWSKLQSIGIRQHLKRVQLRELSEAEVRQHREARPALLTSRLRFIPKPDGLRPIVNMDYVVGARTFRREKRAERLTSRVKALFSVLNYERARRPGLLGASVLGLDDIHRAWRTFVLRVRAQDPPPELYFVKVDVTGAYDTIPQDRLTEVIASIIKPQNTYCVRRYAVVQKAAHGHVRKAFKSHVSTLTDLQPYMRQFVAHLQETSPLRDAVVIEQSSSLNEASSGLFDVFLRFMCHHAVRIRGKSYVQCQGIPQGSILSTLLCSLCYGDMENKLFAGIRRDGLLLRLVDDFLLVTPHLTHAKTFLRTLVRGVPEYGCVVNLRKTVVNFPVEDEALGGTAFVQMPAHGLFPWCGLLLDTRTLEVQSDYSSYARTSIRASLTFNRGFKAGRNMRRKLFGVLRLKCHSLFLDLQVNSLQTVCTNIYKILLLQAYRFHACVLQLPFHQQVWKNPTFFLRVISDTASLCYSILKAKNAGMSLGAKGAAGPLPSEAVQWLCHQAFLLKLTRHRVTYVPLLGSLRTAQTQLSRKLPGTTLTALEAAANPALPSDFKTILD

Row | SMILES | inhibition [4] | residual activity [5] | residual activity [6] | residual activity [7] | viability at 1 µM [1] | viability at 10 µM [2] | viability at 100 µM [3]
1 | COc1ccc(OC)c(-c2nc3ccc4c(c3[nH]2)C(=O)c2ccccc2C4=O)c1 | inactive | 77% | 76% | 41% | 91% | 39% | 13%
2 | CCCCCCCc1nc2ccc3c(c2[nH]1)C(=O)c1ccccc1C3=O | inactive | 89% | 88% | 32% | 85% | 69% | 40%
3 | O=C1c2ccccc2C(=O)c2c1ccc1nc(CCl)[nH]c21 | inactive | 94% | 81% | 5% | 80% | 79% | 26%
4 | O=C1c2ccccc2C(=O)c2c1ccc1[nH]c(=S)[nH]c21 | inactive | 97% | 100% | 31% | 101% | 99% | 54%
5 | CCCCc1nc2ccc3c(c2[nH]1)C(=O)c1ccccc1C3=O | inactive | 91% | 84% | 36% | 85% | 70% | 20%

More lines, main results first:

Row | inhibition [4] | residual activity [5] | residual activity [6] | residual activity [7] | SMILES | viability at 1 µM [1] | viability at 10 µM [2] | viability at 100 µM [3]
6 | inactive | 83% | 76% | 13% | CC(C)c1nc2ccc3c(c2[nH]1)C(=O)c1ccccc1C3=O | 95% | 73% | 34%
7 | inactive | 67% | 58% | 11% | CCC(C)c1nc2ccc3c(c2[nH]1)C(=O)c1ccccc1C3=O (stereo unspecified) | 77% | 83% | 43%
8 | inactive | 95% | 88% | 26% | Cc1nc2ccc3c(c2nc1C)C(=O)c1ccccc1C3=O | 78% | 69% | 25%
9 | inactive | 85% | 62% | 6% | O=C1c2ccccc2C(=O)c2c1ccc1nc(-c3ccc([N+](=O)[O-])cc3)[nH]c21 | 84% | 52% | 33%
10 | inactive | 88% | 87% | 29% | CC(C)(C)c1nc2ccc3c(c2[nH]1)C(=O)c1ccccc1C3=O | 83% | 81% | 56%
11 | inactive | 63% | 34% | 13% | CC/C=C/c1nc2ccc3c(c2[nH]1)C(=O)c1ccccc1C3=O | 69% | 48% | 14%
12 | inactive | 101% | 82% | 19% | Cc1nc2ccc3c(c2[nH]1)C(=O)c1ccccc1C3=O | 64% | 44% | 33%
13 | inactive | 99% | 97% | 29% | CC1(c2ccccc2)Nc2ccc3c(c2N1)C(=O)c1ccccc1C3=O (stereo unspecified) | 99% | 99% | 29%
